Compound activity: PubChem BioAssay, several laboratories
A selection: hits, their analogues and other compounds. The true share with any hit is near 1.1%.
GRK2 inh – compounds blocking aptamer binding on GRK2 – biochemical, human GRK2, bead flow cytometry, HTS, primary screen | 330,000 compounds, 0.59% hits | AID 488847, 2010 | inhibition of aptamer binding, % at 10 µM | FAM-aptamer displacement from GRK2;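 active = inhibition of aptamer binding above 40%, roughly 3 SD of noise, on plates passing a quality check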;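 note: median bead fluorescence of bound FAM aptamer so fluorescent compounds give negative values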
proCasp7 act – procaspase-7 activators, primary screen, counter-screen for procaspase-3 activator project, biochemical, absorbance, HTS, human; 330,000 compounds, 0.093% hits; activation, % at 8.5 µM; recombinant procaspase-7, Ac-DEVD-pNA absorbance 405 nm; D23A/D198A/D206A triple mutant, cannot self-cleave; scale: DMSO 0, 5 µM enzyme 100; Caspase-7 (Homo sapiens), P55210;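 active = percent activation above the screen-wide mean plus 3 SD, cut at about 25% in these data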
Target sequence (P55210 whole entry D23A/D198A/D206A): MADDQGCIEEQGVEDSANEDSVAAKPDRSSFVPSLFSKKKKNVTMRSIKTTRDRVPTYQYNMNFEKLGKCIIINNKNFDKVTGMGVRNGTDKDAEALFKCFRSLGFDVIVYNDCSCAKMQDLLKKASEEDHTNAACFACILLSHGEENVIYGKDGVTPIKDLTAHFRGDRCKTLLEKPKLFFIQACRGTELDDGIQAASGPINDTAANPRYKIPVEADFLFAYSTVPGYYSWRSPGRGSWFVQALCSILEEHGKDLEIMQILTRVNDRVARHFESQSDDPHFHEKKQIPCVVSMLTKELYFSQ
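Material: Procaspase-7 triple mutant (PC-7 D3A) | Quantity: 2 µM procaspase-7 mutant as dispensed | Reagent: DEVD-pNA substrate | Times: 1 h preincubation, 2 h reaction | Technique: 405 nm absorbance of p-nitroaniline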
T cell HTS – modulators of CD8 T cell-vesicle binding, primary screen, mouse 2C CD8+ T cells, flow cytometry; 2C CD8+ T cell-vesicle binding; active compounds read low; response (vesicle binding), % at 7 µM; 330,000 compounds, 0.068% hits; AID 2052, 2009;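 active = response, share of CD8 T cells binding vesicles, and their 90th percentile fluorescence all below set limits, cut at about 80% in these data, passing the limit was not always enough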;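 note: values below 100% mean blocked vesicle binding to the CD8+ T cells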
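Assay system – 2C mouse CD8+ T cells · Also added – QL9-loaded Drosophila micro-vesicles · Timing – Cell–vesicle co-incubation 1.5 h at 37 °C, staining 20 min on ice · Signal – flow cytometry of vesicle-bound cells · Measure – percent CD8+ FL2 mean versus row control · Controls – Peptide-free naked vesicles (low) and QL9 vesicles with 0.7% DMSO vehicle (high)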
aDG glyco up – activators of alpha-DG glycosylation, primary screen, uHTS, Pro5-aDG cells, AlphaScreen | alpha-DG glycosylation AlphaScreen (IIH6); 0% Pro5, 100% B10-LARGE cell signal | activation, % at 10 µM | 360,000 compounds, 0.22% hits | AID 624168, 2012;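 active = activation of at least 8% versus controls, or a plate z-score of at least 8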;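 note: Pro5 are CHO cells carrying HIG-tagged alpha-DG that lacks glycosylation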
CaV13 FRET inh – Disruptors of the CACNA1D IQ motif to Ca2+-dependent inactivation inhibitor domain association, primary screening, Förster resonance energy transfer in intact living … | HEK cells, CFP/YFP FRET ICDI-IQ, plate reader, 10 min; percent FRET-ratio fall versus neutral wells | inhibition, % at 12.3 µM | 340,000 compounds, 0.098% hits;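 active = mean replicate inhibition of at least 30% and at least 1% of replicates passing that level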
procasp3 activ – activators of human procaspase-3 D3A mutant, primary screen, biochemical, absorbance, PC-3 D3A mutant, single concentration; recombinant procaspase-3 D3A, Ac-DEVD-pNA absorbance 405 nm; activation, % at 8.5 µM; 330,000 compounds, 0.11% hits; AID 463141, 2010;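 active = activation above the mean of all tested compounds plus 3 SD, cut at about 21% in these data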
Target sequence (P42574 whole entry D9A/D28A/D175A): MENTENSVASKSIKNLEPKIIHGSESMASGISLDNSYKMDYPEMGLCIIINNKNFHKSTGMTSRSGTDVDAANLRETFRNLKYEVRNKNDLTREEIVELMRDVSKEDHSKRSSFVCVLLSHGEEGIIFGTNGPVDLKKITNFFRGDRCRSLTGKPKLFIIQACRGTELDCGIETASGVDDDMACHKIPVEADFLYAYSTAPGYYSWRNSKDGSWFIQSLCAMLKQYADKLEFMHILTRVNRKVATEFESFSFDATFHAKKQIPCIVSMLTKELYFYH
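assay system = Procaspase-3 D3A mutant | signal = absorbance at 405 nm, 0 and 120 min | times = 1 h preincubation plus 2 h reaction at 25 °C | repeats = single replicate | read-out = % activation between DMSO and enzyme-spiked controls | medium = Zinc-free HEPES saline buffer with Triton X-100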
aDG conf – alpha-DG glycosylation enhancers, retest, confirmation, single concentration, Pro5-aDG cells; shares compounds with aDG glyco up; IIH6 AlphaLISA; scaled to LARGE-overexpressing B10 cells as 100%; activation, % at 10 µM (by protocol); 600 compounds, 17% hits; AID 651671, 2012;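 active = activation of at least 7% in one or more replicates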;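 note: cells exposed to compound for two days before detection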
Numbers stand for hits.

What do the screens show for `O=C(CN1CCN(S(=O)(=O)c2ccc(F)cc2)CC1)Nc1ccc(Cl)c(C(F)(F)F)c1`?
GRK2 inh: inactive; proCasp7 act: inactive; T cell HTS: inactive; aDG glyco up: 5.4; CaV13 FRET inh: inactive; procasp3 activ: inactive; aDG conf: inactive

How did O=[N+]([O-])c1cc(-c2nc(-c3ccncc3)no2)cc([N+](=O)[O-])c1 do in these assays?
GRK2 inh: inactive; proCasp7 act: inactive; T cell HTS: inactive; aDG glyco up: 8.7; CaV13 FRET inh: inactive; procasp3 activ: inactive; aDG conf: inactive

How did CC12CCC(=O)C=C1CCC1C2CCC2(C)C(c3csc(N)n3)CCC12 (stereo not drawn) do in these assays?
aDG glyco up: 7.0; CaV13 FRET inh: inactive; aDG conf: inactive

Results for CC(C)N1CCN(c2ccc(OCC3COC(Cn4cncn4)(c4ccc(Cl)cc4Cl)O3)cc2)CC1 (stereo not drawn) ?
aDG glyco up: 21; CaV13 FRET inh: inactive; aDG conf: 9.9

How did C/C(=N\NC(=O)CN1CCN(S(=O)(=O)c2ccc(C)cc2)CC1)c1ccc(O)cc1 do in these assays?
GRK2 inh: inactive; proCasp7 act: inactive; T cell HTS: inactive; aDG glyco up: inactive; CaV13 FRET inh: inactive; procasp3 activ: inactive

Results for CC(=O)CCc1c(C)[nH]c2ccc(NC(C)=O)cc2c1=O ?
GRK2 inh: inactive; proCasp7 act: inactive; T cell HTS: inactive; aDG glyco up: inactive; procasp3 activ: inactive

What do the screens show for `O=C(c1ccccc1OC(F)F)N1CCN(S(=O)(=O)c2ccc3c(c2)OCCCO3)CC1`?
GRK2 inh: inactive; proCasp7 act: inactive; T cell HTS: inactive; aDG glyco up: 14; CaV13 FRET inh: inactive; procasp3 activ: inactive; aDG conf: inactive

Results for CCCCC(=O)Nc1ccc(NC(=O)c2ccc([N+](=O)[O-])cc2Cl)cc1OC ?
GRK2 inh: inactive; proCasp7 act: inactive; T cell HTS: inactive; aDG glyco up: 12; CaV13 FRET inh: inactive; procasp3 activ: inactive; aDG conf: inactive

Results for CCCCn1c(N)c(N(CC(C)C)C(=O)C2CCCN(C(=O)c3ccc(Cl)cc3)C2)c(=O)[nH]c1=O (stereo not drawn) ?
GRK2 inh: inactive; proCasp7 act: inactive; T cell HTS: inactive; aDG glyco up: inactive; CaV13 FRET inh: inactive; procasp3 activ: inactive

Results for CCN1CCc2c(sc(NC(=O)c3ccc(S(=O)(=O)N4CCOCC4)cc3)c2C(N)=O)C1 ?
GRK2 inh: inactive; proCasp7 act: inactive; T cell HTS: inactive; aDG glyco up: 88; CaV13 FRET inh: inactive; procasp3 activ: inactive; aDG conf: inactive

How did C/C(=N\Nc1ncc(Cl)cc1Cl)c1ccc2c(c1)OCO2 do in these assays?
GRK2 inh: inactive; proCasp7 act: inactive; T cell HTS: inactive; aDG glyco up: 13; CaV13 FRET inh: inactive; procasp3 activ: inactive; aDG conf: inactive

Results for CCN1CCc2c(sc(NC(=O)c3ccc(S(=O)(=O)N4CCCCCC4)cc3)c2C(=O)NC)C1 ?
GRK2 inh: inactive; proCasp7 act: inactive; T cell HTS: inactive; aDG glyco up: 26; CaV13 FRET inh: inactive; procasp3 activ: inactive; aDG conf: inactive

Results for CC(C)Nc1nc(-c2cccnc2)nc(-c2ccccc2)c1C#N ?
GRK2 inh: inactive; proCasp7 act: inactive; T cell HTS: inactive; aDG glyco up: inactive; CaV13 FRET inh: inactive; procasp3 activ: inactive

What do the screens show for `COc1ccc(S[C@@H](CCN2CC[C@H](NC(=O)OCc3ccccc3)CCC2=O)c2ccccc2)cc1`?
GRK2 inh: inactive; proCasp7 act: inactive; T cell HTS: inactive; aDG glyco up: inactive; CaV13 FRET inh: inactive; procasp3 activ: inactive

Results for CC(=O)OCC(=O)NCC1CCN(C(=O)C(=O)c2cc3ccccc3o2)CC1 ?
CaV13 FRET inh: inactive

What do the screens show for `O=c1[nH]c(Cc2ccc(Cl)cc2)nc2ccccc12`?
GRK2 inh: inactive; proCasp7 act: inactive; T cell HTS: inactive; aDG glyco up: inactive; CaV13 FRET inh: inactive; procasp3 activ: inactive

How did CC(C)C(C)(C#N)NC(=O)COC(=O)C1CCN(S(=O)(=O)c2ccc3c(c2)OCCO3)CC1 (stereo not drawn) do in these assays?
aDG glyco up: inactive; CaV13 FRET inh: inactive

Results for Cc1ccc(S(=O)(=O)N(C)C)cc1NC(=O)COC(=O)Cc1ccccc1F ?
GRK2 inh: inactive; proCasp7 act: inactive; T cell HTS: inactive; aDG glyco up: 11; CaV13 FRET inh: inactive; procasp3 activ: inactive; aDG conf: inactive

How did CN(C)C(=O)c1cn(-c2ccccc2)nc1-c1cccs1 do in these assays?
GRK2 inh: inactive; proCasp7 act: inactive; T cell HTS: inactive; aDG glyco up: 62; CaV13 FRET inh: inactive; procasp3 activ: inactive; aDG conf: inactive

How did O=c1oc2c3c4c(cc2s1)CCCN4CCC3 do in these assays?
GRK2 inh: inactive; proCasp7 act: inactive; T cell HTS: inactive; aDG glyco up: inactive; CaV13 FRET inh: inactive; procasp3 activ: inactive

How did CCNC(=O)/N=C1/NC(=O)C(C(C)C)O1 (stereo not drawn) do in these assays?
GRK2 inh: inactive; proCasp7 act: inactive; T cell HTS: inactive; aDG glyco up: 22; procasp3 activ: inactive; aDG conf: inactive

How did Cn1c(=O)c2c(nc(SCC(=O)NCc3ccc4c(c3)OCO4)n2Cc2ccc(F)cc2)n(C)c1=O do in these assays?
GRK2 inh: inactive; proCasp7 act: inactive; T cell HTS: inactive; aDG glyco up: inactive; CaV13 FRET inh: inactive; procasp3 activ: inactive

What do the screens show for `CCN(C(=O)c1cc2cccc(OC)c2oc1=O)C1CCCCC1`?
GRK2 inh: inactive; proCasp7 act: inactive; T cell HTS: inactive; aDG glyco up: inactive; procasp3 activ: inactive

What do the screens show for `O=C(COc1ccc(-c2ccccc2)cc1)NNC(=O)Nc1ccccc1`?
GRK2 inh: inactive; proCasp7 act: inactive; T cell HTS: inactive; aDG glyco up: 17; CaV13 FRET inh: inactive; procasp3 activ: inactive; aDG conf: inactive
